Laboratory results reported in ChEMBL document CHEMBL1921722, “In vitro and in vivo evaluation of select kahalalide F analogs with antitumor and antifungal activities” (Bioorg Med Chem, 2011).
Active and inactive are the calls of the source.

How the values were obtained:
[1] = tested on: Malme-3M; test: Cytotoxicity against human MALME-3M cells by sulforhodamine B assay; assay type: functional
Summary of the method: (§1)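 NCI Developmental Therapeutics Program 60-cell-line human tumor panel screen, run at NCI. A single-concentration pre-screen was followed by a five-concentration dose-response in 10-fold steps. GI50 is the concentration that reduces growth of treated cells to half that of untreated control cells. TGI is the concentration that completely halts growth.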

[2] = tested on: SK-MEL-2; test: Cytotoxicity against human SK-MEL-2 cells by sulforhodamine B assay; assay type: functional; settings: for TGI: read-out: pTGI (converted); summary of the method: as §1
[3] = tested on: SK-MEL-28; test: Cytotoxicity against human SK-MEL-28 cells by sulforhodamine B assay; assay type: functional; summary of the method: as §1
[4] = tested on: SK-MEL-5; test: Cytotoxicity against human SK-MEL-5 cells by sulforhodamine B assay; assay type: functional; settings: for TGI: read-out: pTGI (converted); summary of the method: as §1
[5] = tested on: SN12C; test: Cytotoxicity against human SN12C cells by sulforhodamine B assay; assay type: functional; settings: for TGI: read-out: pTGI (converted); summary of the method: as §1
[6] = tested on: Malme-3M; test: Cytotoxicity against human MALME-3M cells assessed as cell growth at 8 nM by sulforhodamine B assay relative to control; assay type: functional; settings: read-out: Activity
[7] = tested on: NCI-H23; test: Cytotoxicity against human NCI-H23 cells assessed as cell growth at 8 nM by sulforhodamine B assay relative to control; assay type: functional; settings: read-out: Activity
[8] = tested on: HOP-62; test: Cytotoxicity against human HOP62 cells assessed as cell growth at 8 nM by sulforhodamine B assay relative to control; assay type: functional; settings: read-out: Activity
[9] = tested on: OVCAR-3; test: Cytotoxicity against human OVCAR3 cells assessed as cell growth at 8 nM by sulforhodamine B assay relative to control; assay type: functional; settings: read-out: Activity
[10] = tested on: MDA-MB-231; test: Cytotoxicity against human MDA-MB-231 cells assessed as cell growth at 8 nM by sulforhodamine B assay relative to control; assay type: functional; settings: read-out: Activity
[11] = tested on: NCI-H522; test: Cytotoxicity against human NCI-H522 cells assessed as cell growth at 80 nM by sulforhodamine B assay relative to control; assay type: functional; settings: read-out: Activity
[12] = tested on: SK-MEL-5; test: Cytotoxicity against human SK-MEL-5 cells assessed as cell growth at 80 nM by sulforhodamine B assay relative to control; assay type: functional; settings: read-out: Activity
[13] = tested on: OVCAR-5; test: Cytotoxicity against human OVCAR5 cells assessed as cell growth at 80 nM by sulforhodamine B assay relative to control; assay type: functional; settings: read-out: Activity
[14] = tested on: OVCAR-8; test: Cytotoxicity against human OVCAR8 cells assessed as cell growth at 80 nM by sulforhodamine B assay relative to control; assay type: functional; settings: read-out: Activity
[15] = tested on: A498; test: Cytotoxicity against human A498 cells assessed as cell growth at 80 nM by sulforhodamine B assay relative to control; assay type: functional; settings: read-out: Activity
Summary of the method: (§2)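 Run at NCI in the DTP 60-cell-line human tumor panel by standard procedure. Compounds were first screened at a single concentration, then tested at five tenfold-spaced concentrations. GI50 is the concentration reducing treated-cell growth to half that of untreated controls; TGI is the concentration completely halting growth.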

[16] = tested on: SN12C; test: Cytotoxicity against human SN12C cells assessed as cell growth at 80 nM by sulforhodamine B assay relative to control; assay type: functional; settings: read-out: Activity
[17] = tested on: HCT-116; test: Cytotoxicity against human HCT116 cells assessed as cell growth at 800 nM by sulforhodamine B assay relative to control; assay type: functional; settings: read-out: Activity
[18] = tested on: HCT-15; test: Cytotoxicity against human HCT15 cells assessed as cell growth at 800 nM by sulforhodamine B assay relative to control; assay type: functional; settings: read-out: Activity
[19] = tested on: KM12; test: Cytotoxicity against human KM12 cells assessed as cell growth at 800 nM by sulforhodamine B assay relative to control; assay type: functional; settings: read-out: Activity
[20] = tested on: SK-MEL-5; test: Cytotoxicity against human SK-MEL-5 cells assessed as cell growth at 800 nM by sulforhodamine B assay relative to control; assay type: functional; settings: read-out: Activity
[21] = tested on: RXF 393; test: Cytotoxicity against human RXF393 cells assessed as cell growth at 800 nM by sulforhodamine B assay relative to control; assay type: functional; settings: read-out: Activity
[22] = tested on: MCF7; test: Cytotoxicity against human MCF7 cells assessed as cell growth at 800 nM by sulforhodamine B assay relative to control; assay type: functional; settings: read-out: Activity
[23] = tested on: MDA-MB-231; test: Cytotoxicity against human MDA-MB-231 cells assessed as cell growth at 800 nM by sulforhodamine B assay relative to control; assay type: functional; settings: read-out: Activity
[24] = tested on: HT-29; test: Cytotoxicity against human HT-29 cells assessed as cell growth at 8 uM by sulforhodamine B assay relative to control; assay type: functional; settings: read-out: Activity
[25] = tested on: TK-10; test: Cytotoxicity against human TK10 cells assessed as cell growth at 8 uM by sulforhodamine B assay relative to control; assay type: functional; settings: read-out: Activity
[26] = tested on: MCF7; test: Cytotoxicity against human MCF7 cells assessed as cell growth at 8 uM by sulforhodamine B assay relative to control; assay type: functional; settings: read-out: Activity
[27] = tested on: MDA-MB-231; test: Cytotoxicity against human MDA-MB-231 cells assessed as cell growth at 8 uM by sulforhodamine B assay relative to control; assay type: functional; settings: read-out: Activity
[28] = tested on: NCI-H226; test: Cytotoxicity against human NCI-H226 cells assessed as cell growth at 80 uM by sulforhodamine B assay relative to control; assay type: functional; settings: read-out: Activity
[29] = tested on: COLO 205; test: Cytotoxicity against human COLO205 cells assessed as cell growth at 80 uM by sulforhodamine B assay relative to control; assay type: functional; settings: read-out: Activity; summary of the method: as §2
[30] = tested on: KM12; test: Cytotoxicity against human KM12 cells assessed as cell growth at 80 uM by sulforhodamine B assay relative to control; assay type: functional; settings: read-out: Activity
[31] = tested on: NCI/ADR-RES; test: Cytotoxicity against human NCI/ADR-RES cells assessed as cell growth at 80 uM by sulforhodamine B assay relative to control; assay type: functional; settings: read-out: Activity
[32] = tested on: MDA-MB-231; test: Cytotoxicity against human MDA-MB-231 cells assessed as cell growth at 80 uM by sulforhodamine B assay relative to control; assay type: functional; settings: read-out: Activity
[33] = tested on: SW-620; test: Antitumor activity against human SW620 cells xenografted in mouse assessed as tumor cell killing at 4.7 mg/kg, ip qd for 4 days by MTT assay; assay type: functional, organism-based; parameters: dose 4.7 mg/kg
Summary of the method: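 Hollow-fiber assay in mice. Tumor lines were grown in RPMI-1640 with 10% FBS and 2 mM glutamine. Cells at 2 × 10^6 cells/ml were loaded into 1 mm PVDF fibers (500,000 Da cutoff), heat-sealed at 2 cm and held 24–48 h at 37 °C, 5% CO2 before implantation. Compound was given IP. Fibers were collected the day after the fourth treatment for MTT (OD 540 nm, group means). A ≥50% cut in percent net growth versus vehicle counted as positive.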

[34] = tested on: Pseudomonas aeruginosa; test: Antimicrobial activity against Pseudomonas aeruginosa ATCC 27853 by CLSI method; assay type: functional, organism-based
[35] = tested on: HCC 2998; test: Cytotoxicity against human HCC2998 cells by sulforhodamine B assay; assay type: functional
Summary of the method: (§3)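 Run by the NCI Developmental Therapeutics Program on its 60-line human tumour cell panel using the standard procedure. Compounds went through a single-concentration prescreen first, and those active by NCI criteria went on to a five-concentration growth-inhibition test. GI50 is the concentration that cuts growth of treated cells to half that of untreated control cells.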

[36] = tested on: HT-29; test: Cytotoxicity against human HT-29 cells by sulforhodamine B assay; assay type: functional; summary of the method: as §3
[37] = tested on: U-251; test: Cytotoxicity against human U251 cells by sulforhodamine B assay; assay type: functional; settings: for TGI: read-out: pTGI (converted); summary of the method: as §1

C/C=C1\NC(=O)[C@H](Cc2ccccc2)NC(=O)[C@@H](C(C)C)NC(=O)[C@@H]([C@@H](C)CC)NC(=O)[C@H](NC(=O)[C@H](NC(=O)[C@H](CCCNCc2ccc(N3CCOCC3)cc2)NC(=O)[C@H]2CCCN2C(=O)[C@H](NC(=O)[C@@H](NC(=O)[C@@H](NC(=O)[C@H](NC(=O)CCCC(C)C)C(C)C)[C@@H](C)O)C(C)C)C(C)C)[C@@H](C)CC)[C@@H](C)OC(=O)[C@H](C(C)C)NC1=O
GI50 [1]: 1700 nM | TGI ([1]; read-out: pTGI (converted)): 3160 nM | GI50 [2]: 1510 nM | TGI [2]: 2880 nM | GI50 [3]: 1380 nM | TGI ([3]; read-out: pTGI (converted)): 2570 nM | GI50 [4]: 1230 nM | LC50 [4]: 4070 nM | TGI [4]: 2240 nM | GI50 [5]: 1410 nM | LC50 [5]: > 75900 nM | TGI [5]: 3310 nM | growth at 0.008 µM [6]: 100% | growth at 0.008 µM [7]: 105% | growth at 0.008 µM [8]: 104% | growth at 0.008 µM [9]: 100% | growth at 0.008 µM [10]: 95% | growth at 0.08 µM [11]: 99% | growth at 0.08 µM [12]: 101% | growth at 0.08 µM [13]: 93% | growth at 0.08 µM [14]: 98% | growth at 0.08 µM [15]: 110% | growth at 0.08 µM [16]: 91% | growth at 0.8 µM [17]: 104% | growth at 0.8 µM [18]: 3% | growth at 0.8 µM [19]: -15% | growth at 0.8 µM [20]: 90% | growth at 0.8 µM [21]: 97% | growth at 0.8 µM [22]: 91% | growth at 0.8 µM [23]: 86% | growth at 8 µM [24]: -68% | growth at 8 µM [25]: -77% | growth at 8 µM [26]: -53% | growth at 8 µM [27]: 20% | growth at 80 µM [28]: -26% | growth at 80 µM [29]: 13% | growth at 80 µM [30]: 9% | growth at 80 µM [31]: -58% | growth at 80 µM [32]: -43% | Activity [33]: inactive | Activity [34]: inactive | LC50 [35]: 3310 nM | GI50 ([35]; read-out: GI50): 250 nM | TGI ([35]; read-out: TGI): 877 nM | GI50 ([35]; read-out: pGI50 (converted)): 251 nM | TGI ([35]; read-out: pTGI (converted)): 871 nM | GI50 ([36]; read-out: GI50): 224 nM | GI50 ([36]; read-out: pGI50 (converted)): 224 nM | GI50 [37]: 1000 nM | LC50 [37]: 3890 nM | TGI [37]: 2000 nM

C/C=C1\NC(=O)[C@H](Cc2ccccc2)NC(=O)[C@@H](C(C)C)NC(=O)[C@@H]([C@@H](C)CC)NC(=O)[C@H](NC(=O)[C@H](NC(=O)[C@H](CCCNCc2ccc(F)c(C)c2)NC(=O)[C@H]2CCCN2C(=O)[C@H](NC(=O)[C@@H](NC(=O)[C@@H](NC(=O)[C@H](NC(=O)CCCC(C)C)C(C)C)[C@@H](C)O)C(C)C)C(C)C)[C@@H](C)CC)[C@@H](C)OC(=O)[C@H](C(C)C)NC1=O
GI50 [1]: 1480 nM | GI50 [2]: 1410 nM | TGI [2]: 2690 nM | GI50 [3]: 1100 nM | GI50 [4]: 1150 nM | LC50 [4]: 3980 nM | TGI [4]: 2140 nM | GI50 [5]: 1260 nM | LC50 [5]: 4900 nM | TGI [5]: 2450 nM | growth at 0.008 µM [6]: 108% | growth at 0.008 µM [7]: 102% | growth at 0.008 µM [8]: 101% | growth at 0.008 µM [9]: 105% | growth at 0.008 µM [10]: 101% | growth at 0.08 µM [11]: 101% | growth at 0.08 µM [12]: 99% | growth at 0.08 µM [13]: 96% | growth at 0.08 µM [14]: 103% | growth at 0.08 µM [15]: 108% | growth at 0.08 µM [16]: 94% | growth at 0.8 µM [17]: 104% | growth at 0.8 µM [18]: -35% | growth at 0.8 µM [19]: -55% | growth at 0.8 µM [20]: 83% | growth at 0.8 µM [21]: 88% | growth at 0.8 µM [22]: 80% | growth at 0.8 µM [23]: 91% | growth at 8 µM [24]: -62% | growth at 8 µM [25]: -71% | growth at 8 µM [26]: -53% | growth at 8 µM [27]: -55% | growth at 80 µM [28]: -18% | growth at 80 µM [29]: 33% | growth at 80 µM [30]: -36% | growth at 80 µM [31]: -60% | growth at 80 µM [32]: -89% | Activity [33]: inactive | Activity [34]: inactive | LC50 [35]: 891 nM | GI50 ([35]; read-out: GI50): 172 nM | TGI ([35]; read-out: TGI): 367 nM | GI50 ([35]; read-out: pGI50 (converted)): 174 nM | TGI ([35]; read-out: pTGI (converted)): 363 nM | GI50 ([36]; read-out: GI50): 164 nM | GI50 ([36]; read-out: pGI50 (converted)): 162 nM | GI50 [37]: 363 nM | LC50 [37]: 3160 nM | TGI [37]: 1260 nM
